This sample holds only a part of the variants without activity.
B1: tRNA (parent)
chain: GUUCCGUUGGCGUAAUGGUAACGCGUCUCCCUCCUAAGGAGAAGACUGCGGGUUCGAGUCCCGUACGGAACG

Variants of: B1
Assay: yeast fitness relative to wild type (ratio to wild type); higher = fitter; tRNA-Arg(CCU), competitive growth, 37 C, YPD
Summary of the method: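 Genotype frequency changes were the basis for Darwinian fitness relative to wild type. The frequencies came from 100-nucleotide paired-end sequencing of gene amplicons from the start population and each end population of pooled yeast strains with tRNA-Arg(CCU) gene variants at the native locus. Competition ran in YPD at 37°C for 24 hours in six replicates, genotypes needed ≥ 100 starting reads, and estimates < 0.5 were set to 0.5.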

| Variant | yeast fitness |
| --- | --- |
| C31U C34U A57C | ≤ 0.5 |
| U8C C11A A15C C49U A57G C61U | ≤ 0.5 |
| A40C A45C C62U | ≤ 0.5 |
| C27U C29U C49G | ≤ 0.5 |
| C5U U26A U59C | 0.722 |
| G10C C55A A65C G68A | ≤ 0.5 |
| U2A C24A | 0.662 |
| C5A C22G C24G C31U A43U G48A | 0.544 |
| U7C G58C | 0.781 |
| A43G A69U | 1.04 |
| C4G G17A | 0.724 |
| U26A C49G A69C | 0.6 |
| C22G C66A | 0.704 |
| U8C A15C G63A | ≤ 0.5 |
| U7A G9A U13A A70U | ≤ 0.5 |
| C5A G68A | 0.82 |
| C4U G23A U26C | ≤ 0.5 |
| A14C A20U C27G U59C C61A | ≤ 0.5 |
| C4U G51C | 0.637 |
| G17C C30G U32C C60G G63A A65U C66U | 0.544 |
| C11G C22G A37G C60A A70G | ≤ 0.5 |
| U7G C11G C34U G41A A65C | ≤ 0.5 |
| U28C G63A | 0.939 |
| C4U G17A U19G A21G A43G G63A | ≤ 0.5 |

| Variant | yeast fitness |
| --- | --- |
| C4A C24A G52C A57C U59A G63A | ≤ 0.5 |
| G6A U8A C24U A40U | 0.684 |
| A15C A45C G48A | 0.638 |
| G17A A20C G25A G68C | ≤ 0.5 |
| G38A G41C A69U | 0.822 |
| G6A A45U A69U | 0.826 |
| A15G A40U G48C C60G | ≤ 0.5 |
| C11A U13A A14U G23C A69U | ≤ 0.5 |
| U7A G9C G17C G48A C62A | ≤ 0.5 |
| C24G A45G G51C U54A G56C | ≤ 0.5 |
| C31A A43G | 0.897 |
| C4U A43C G67A | 0.733 |
| U16C C30U C34G G39A | ≤ 0.5 |
| U8G G18C A37G A40G C55G C66A | ≤ 0.5 |
| G23A C33G G63A | 0.594 |
| U19C A36U | 0.566 |
| C5A C46U C55U | 0.763 |
| A40C A45U | 0.98 |
| C24G C27G A45C | ≤ 0.5 |
| G25A A45C U53C C55U G56C | ≤ 0.5 |
| G17C G38A | 0.599 |
| U54C A57G C60G | 0.787 |
| A14C C27G U35C C46G A65G | ≤ 0.5 |
| G6A C22U C49A | ≤ 0.5 |

| Variant | yeast fitness |
| --- | --- |
| U3C C11A A21G U28C U32G | ≤ 0.5 |
| C24A C31G C34U | 0.616 |
| U13A U32C | 0.875 |
| C4A A14U A43C A65U | ≤ 0.5 |
| C24G U54A A65U C66U | ≤ 0.5 |
| G12A A15U | 0.782 |
| G23C A57G | 0.677 |
| C24A U32C | 0.612 |
| C46G | 0.99 |
| U3C G12A C30U G44A C61U | ≤ 0.5 |
| A20G G25C C49U | 0.76 |
| G41C A65G | 0.905 |
| C49U A57C | 0.78 |
| A65U A69C | 0.845 |
| G38A G50C | 0.746 |
| C5U U54C | 0.805 |
| U7A G48A | 0.99 |
| G12A A43U A45C G67C G68U | ≤ 0.5 |
| U2A U16A C31G | 0.875 |
| C30U A37C C46U | 0.666 |
| U3C G50A C61U | 0.671 |
| U2A A36C | 0.518 |
| C5G G17A A20C C49G G51A | ≤ 0.5 |
| U2G G10C G63A | ≤ 0.5 |

| Variant | yeast fitness |
| --- | --- |
| C11G C55A G63A | 0.553 |
| C11G G17A U19C | ≤ 0.5 |
| U7A A20C G68C | 0.539 |
| G6C G17A C24A U32C A45C C60A | ≤ 0.5 |
| U3C C34G A65G | 0.757 |
| C5G C24G C29A A43U G68C | ≤ 0.5 |
| U26A A45C | 0.698 |
| U3C A43U A45G A69C | ≤ 0.5 |
| C5U U28A U35C U59A | ≤ 0.5 |
| G6C G58C U64A | 0.529 |
| C22U C46G | 0.835 |
| U3C U8G U32A C33G U53A A69C | ≤ 0.5 |
| C4U A14C | 0.749 |
| G10C A14U U19A C22U C66U | ≤ 0.5 |
| U16C C33U A36C C49G | ≤ 0.5 |
| U3A C31U G52A | 0.614 |
| U2G C30A | 0.709 |
| A14G G18C | 0.559 |
| G25A C27G C29G C46A A65G C66U | ≤ 0.5 |
| A20C A42C C60A | ≤ 0.5 |
| G39C A40C G41A A42G A65U | ≤ 0.5 |
| U2C C27G C31G A69U | ≤ 0.5 |
| U3C G10A | 0.718 |
| G23C C24G C34G | ≤ 0.5 |

| Variant | yeast fitness |
| --- | --- |
| A15C G17A | 0.707 |
| C31G G51C | 0.756 |
| G50C C61U C62U A69U | ≤ 0.5 |
| U2A U32A C62G | 0.509 |
| C4G U32A C34G G41C C49G | ≤ 0.5 |
| C24U | 0.983 |
| G51C | 0.612 |
| A14C A43G G68C | 0.65 |
| C24G U47A | 0.57 |
| G12A G18C A36C | 0.537 |
| A21U C33A G39C G41C G44C A69C | ≤ 0.5 |
| U16C U35C U47C | ≤ 0.5 |
| U32G C33G | 0.59 |
| G38A G52C G56A | 0.609 |
| A21G C22U G63C A69C | 0.524 |
| C24G C55U C61A | 0.515 |
| U3A G6A A37C C55G G58C | ≤ 0.5 |
| C33G C46U C60U | ≤ 0.5 |
| U2C A15C G23A C31G A45U | 0.61 |
| A14G C30G A42U A45G A69U | ≤ 0.5 |
| G12C U19A C27G G44C | ≤ 0.5 |
| U2G C49U G52A G68C | ≤ 0.5 |
| C22U C60U C61A G63C A65U | ≤ 0.5 |
| G25C C62U | 0.999 |

| Variant | yeast fitness |
| --- | --- |
| U3C C22G C31U U53C | ≤ 0.5 |
| U13C C31U U54C G58C C61A A69U | ≤ 0.5 |
| G17C U32C | 0.644 |
| G6C U8C C49U A65U | ≤ 0.5 |
| C5G C11U A37C C49U C60A | 0.557 |
| A37C C55U | 0.769 |
| C5G C11U A37C A43G G50A | ≤ 0.5 |
| G6A G12C | 0.855 |
| A14C A20U A69C | ≤ 0.5 |
| C11U U35A G38A | 0.51 |
| U13C C22U | 0.932 |
| A14G G17C C24U C49U A69U | ≤ 0.5 |
| G18A C34G U54C | ≤ 0.5 |
| C22G A65G | 0.932 |
| U26C U35C C49U A57U | 0.656 |
| G17A C33U U59G | 0.501 |
| G58A G67U | 0.804 |
| G25C C46U G50A C66U | 0.716 |
| C11U A15U C60U G67C | ≤ 0.5 |
| A42U G48A C61G C66G | ≤ 0.5 |
| U3C C5G C11G | ≤ 0.5 |
| U8G U13G A37U G63C | ≤ 0.5 |
| C11U A20U G44A C46A G52A C66U | ≤ 0.5 |
| C30U A57C | 0.586 |

| Variant | yeast fitness |
| --- | --- |
| G12C A20U A36G C46A U54A A70U | ≤ 0.5 |
| C22G U26C C33U A37U A40C G63C | ≤ 0.5 |
| U7A G67C | 0.669 |
| G25A G48C | 1.14 |
| U3A A15C U16C C66U | ≤ 0.5 |
| C11A U16C U28C U32G C49G C55A | ≤ 0.5 |
| U16G C29G C62G | ≤ 0.5 |
| G6A C24G | 0.625 |
| U2C C4U C34U C55U G68C | ≤ 0.5 |
| U47A G68U | 0.775 |
| C4U A36G A69C | 0.8 |
| U26G C60A | 0.593 |
| C4G C34G A43G A57C | ≤ 0.5 |
| A14G G23C C27A G51A | ≤ 0.5 |
| G6C G41C | 0.671 |
| C30U G38A G52A | 0.621 |
| C29U C46G | 1.02 |
| G10A U47A | 0.815 |
| C11A U32A C33U U47A G63A | ≤ 0.5 |
| C31G U32A G56C | 0.6 |
| G18C U47C G51A | ≤ 0.5 |
| G10C C33G A40U | 0.579 |
| C27G C46A C49G | 0.704 |

Source: the RNAGym collection of RNA variant scans (doi:10.1126/science.aae0568)
